Results of several laboratories.
Compare with care: the assays were run in different laboratories.
Target: Serine/threonine-protein kinase PRP4 homolog (PRPF4B, Homo sapiens, UniProt Q13523)

SMILES | assay | setting | remaining binding [%]
Cc1nn(C)cc1-c1nc2c(N3CCN(Cc4ccc(Cl)cc4)CC3)c(Cl)cnc2[nH]1 | binding, competition with immobilised ligand | 1 µM | 100
c1cncc(-c2cccc(Nc3nccc(NC4CCCCC4)n3)c2)c1 | binding, competition with immobilised ligand | 10 µM | 100
O=C(c1ccc(Nc2ncc(Cl)c(-c3ccc(Cl)s3)n2)cc1)N1CCC(N2CCCC2)CC1 | binding, competition with immobilised ligand | 1 µM | 19
Cc1c(NC(=O)c2cc(C(N)=O)nc3cc(F)ccc23)c(C(F)(F)F)nn1Cc1ccc(C(C)(C)C)cc1 | cell-free assay, competition with immobilised ligand | 1 µM | 73
CN(CCCC(F)(F)F)c1nccc(-c2cnn3ncccc23)n1 | binding | 1 µM | 100
Cc1noc([C@H]2C[C@@H](c3ccc(C(F)(F)F)cc3)CN(C(=O)N3CCS(=O)(=O)C3)C2)n1 | cell-free assay, competition with immobilised ligand | 1 µM | 72
N[C@H]1CCN(c2nccc(-c3cnn4ncccc34)n2)C1 | binding | 1 µM | 82
CC(C)(O)c1cncc(-c2nc3ccc(F)cc3n2C2CC2)c1 | cell-free assay, competition with immobilised ligand | 1 µM | 58
C=CC(=O)N1CCC(C(=O)NCC(=O)N2CCN(c3nc(-c4cnc(N)nc4C(F)F)nc(N4CCOCC4)n3)CC2)CC1 | binding, competition with immobilised ligand | 1 µM | 100
CN(C)c1ncc(F)c(-c2cnn3ncccc23)n1 | binding | 1 µM | 100
O=C(NCCCN1CCOCC1)c1ccc(Nc2nccc(-c3cc4ccccc4s3)n2)cc1 | binding, competition with immobilised ligand | 1 µM | 6.8
COc1ccnn2ncc(-c3ccnc(N(C)C)n3)c12 | binding | 1 µM | 69
CC(=O)N1CCC(c2ccc(C(=O)NC(=N)N)cc2C(F)(F)F)CC1 | cell-free assay, competition with immobilised ligand | 1 µM | 78
O=C(Nc1c[nH]nc1C(=O)NC1CCNCC1)c1cc(F)cc(F)c1 | binding, competition with immobilised ligand | 1 µM | 82
C[C@@H]1CCN(c2nccc(-c3cnn4ncccc34)n2)C1 | binding | 1 µM | 64
CN1CCN(c2cnc3c(C4CCN(C(=O)c5ccc(OC(F)(F)F)cc5N)CC4)ncnc3c2)CC1 | cell-free assay, competition with immobilised ligand | 1 µM | 100
Cc1cnc(Nc2ccc(C(=O)N3CCC(N4CCCC4)CC3)cc2)nc1-c1cc2ccccc2s1 | binding, competition with immobilised ligand | 1 µM | 5.2
c1cnn2ncc(-c3ccnc(N4CCC45COC5)n3)c2c1 | binding | 1 µM | 84
O=C(NCCCC1CCCCC1)c1ccc(CNC(=O)c2cnn(-c3ccccc3)c2C(F)(F)F)cc1 | cell-free assay, competition with immobilised ligand | 0.1 µM | 100
COc1cnc(Nc2cccc(S(N)(=O)=O)c2)nc1N1CCN(c2ccccc2)CC1 | binding, competition with immobilised ligand | 1 µM | 90
Cc1nccc(COC(=O)N2C[C@@H]3[C@@H](CNC(=O)c4ccc5[nH]nnc5c4)[C@@H]3C2)n1 | cell-free assay, competition with immobilised ligand | 1 µM | 95
Cc1cnn2ncc(-c3ccnc(N(C)C)n3)c2c1 | binding | 1 µM | 94
